74 sequences from the array DNA melting data of Ke et al. (doi:10.1101/2024.01.08.574731) can be followed below.

Series [1] is described as follows: folding enthalpy; higher = less favourable; fluorescence melt of hairpins on a sequencing array, two-state fit. Particulars: sodium 0.088 M. In outline:
(§1)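 Bootstrapped two-state fits yielded melting temperature and folding enthalpy for library hairpins. Cy3 fluorescence, with annealed Cy3 and quencher oligos, was imaged on a sequenced MiSeq flow cell in 50 mM Na-HEPES pH 8.0, 25 mM NaCl in 2.5 °C steps up to 60 °C, and normalised to pre-quench Cy3 and to control constructs. Four replicates were combined by inverse variance, and fitted temperatures were raised by 9.35 °C to match UV melts.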

Series [2] can be described thus: melting temperature; fluorescence melt of hairpins on a sequencing array, two-state fit, raised by 9.35 °C to match UV melts. Particulars: sodium 0.088 M. In outline: as §1

For the sequence GCTTTTGGAAACAAAAGC (((((((....))))))), in series [1], the folding enthalpy was -42.2 kcal/mol. Further, the Tm in series [2] was 61.5 °C.
Taken in the same sequence, the figures for GATCCGACACGGATC ((((((...)))))) were -35.6 kcal/mol and 59.1 °C.
As to GCGTCTCGAAAGAGTCGC (((.(((....))).))), the folding enthalpy in series [1] was -38.1 kcal/mol. In addition, in series [2], the Tm is 58.1 °C.
Taken in the same sequence, the figures for GGCTATTCGAAAGAAGCC (((..(((....)))))) were -25.2 kcal/mol and 37.7 °C.
On the same counts, the results for GATCGTACACACGATC ((((((....)))))) are -40.7 kcal/mol and 54.4 °C.
For GATCCCTCAGGGGATC ((((((....)))))), in series [1], the folding enthalpy is -34.6 kcal/mol. In series [2], the Tm was 60.6 °C.
On the same counts, the results for GCAGAGCGAAAGCTAAGC ((..(((....)))..)) are -15.1 kcal/mol and 43.8 °C.
On the same counts, the results for GTGCCCGAAAGGGACCAC ((((((....)))..))) are -11.3 kcal/mol and 49.5 °C.
On the same counts, the results for GATCCCCATCGGGATC ((((((....)))))) are -35.4 kcal/mol and 58.2 °C.
Turning to GATCCTGAGAGGATC ((((((...)))))), in series [1], the folding enthalpy is -31.1 kcal/mol. In series [2], the Tm came out at 50.7 °C.
For the sequence GTCCTGACGAAAGTCGAC (((..(((....)))))), the folding enthalpy in series [1] is -10.3 kcal/mol. In addition, in series [2], the Tm is 29.1 °C.
Taken in the same sequence, the figures for GGATTCGGAAACAAATCC (((((.(....).))))) were -22.9 kcal/mol and 35.8 °C.
On the same counts, the results for GTTCGGGGAAACCCAAAC (((.(((....))).))) are -23.8 kcal/mol and 36 °C.
Taken in the same sequence, the figures for GCAGTTCGAAAGAAATGC (((.(((....))).))) were -36.8 kcal/mol and 54.2 °C.
As to GGGAATGGAAACATCCCC (((.(((....))).))), in series [1], the folding enthalpy is -24.7 kcal/mol. In addition, the Tm in series [2] is 42.2 °C.
Take GCTCGGCGAAAGCCTAGC (((.(((....))).))): the folding enthalpy in series [1] is -40.8 kcal/mol. The Tm in series [2] was determined as 52.8 °C.
On the same counts, the results for GTAGTCGGAAACGATTAC (((.(((....))).))) are -30.4 kcal/mol and 44.1 °C.
Taken in the same sequence, the figures for GATCCAGTACTGGATC ((((((....)))))) were -47.2 kcal/mol and 57.1 °C.
On the same counts, the results for GTTGTTGGAAACAACAAC (((((((....))))))) are -41.5 kcal/mol and 58.6 °C.
For GTGCACGAAAGTGACCAC ((((((....)))..))), the folding enthalpy in series [1] was -12.7 kcal/mol. Besides, in series [2], the Tm is 41.3 °C.
With GATCATGGAAACATGGTC ((.((((....)))).)), in series [1], the folding enthalpy was -25.8 kcal/mol. Also, the Tm in series [2] stood at 46.6 °C.
On the same counts, the results for GGAACCACGAAAGTGTCC (((..(((....)))))) are -11.2 kcal/mol and 28.1 °C.
Taken in the same sequence, the figures for GCATTAGGAAACTAATGC (((((((....))))))) were -44.6 kcal/mol and 55.6 °C.
Turning to GTAGTTGGAAACGACTAC (((((.(....).))))), the folding enthalpy in series [1] was -26.4 kcal/mol. In addition, the Tm in series [2] turned out to be 45.8 °C.
For the sequence GATCGTAGCCACGATC ((((((....)))))), in series [1], the folding enthalpy was -39.3 kcal/mol. Further, the Tm in series [2] is 56.2 °C.
On the same counts, the results for GATCACAGACGTGATC ((((((....)))))) are -37 kcal/mol and 57 °C.
Consider GTAGCCGGAAACGGTTGC (.(.(((....))).).), for which the folding enthalpy in series [1] is -15.2 kcal/mol. In series [2], the Tm amounted to 36.4 °C.
As to GCCAACCGAAAGGTGGC (((.(((....)))))), the folding enthalpy in series [1] was -22.9 kcal/mol. Besides, the Tm in series [2] worked out at 67.4 °C.
Regarding CAAAGGAAACTTTG (((((....))))), the folding enthalpy in series [1] is -16.2 kcal/mol. In addition, the Tm in series [2] came to 35 °C.
Taken in the same sequence, the figures for GTGGTCGAAAGACCGCAC ((((((....)))..))) were -11.6 kcal/mol and 55.6 °C.
GATCATCCACATGATC ((((((....)))))): the folding enthalpy in series [1] is -34.7 kcal/mol. In series [2], the Tm turned out to be 46.4 °C.
On the same counts, the results for GAGTACGAAAGTAACCTC ((((((....)))..))) are -14.8 kcal/mol and 27.8 °C.
Taken in the same sequence, the figures for GACAGCGAAAGCTAAGTC ((((((....)))..))) were -17.5 kcal/mol and 38.2 °C.
Taken in the same sequence, the figures for GAGTGACGAAAGTCTCTC (((.(((....))).))) were -32.2 kcal/mol and 50.9 °C.
On to GACGAAACGAAAGTTGTC (((..(((....)))))), for which the folding enthalpy in series [1] is -19.6 kcal/mol. In addition, in series [2], the Tm was 35 °C.
On the same counts, the results for GACAGGCCGAAAGGCGTC (((..(((....)))))) are -14.9 kcal/mol and 47.7 °C.
On the same counts, the results for GACCGGAAACGGTC (((((....))))) are -28.3 kcal/mol and 67.5 °C.
Taken in the same sequence, the figures for GAACGGGAAACCGTTC ((((((....)))))) were -37.1 kcal/mol and 62.8 °C.
Turning to GGGCCCGCGAAAGCGCCC (((..(((....)))))), the folding enthalpy in series [1] was -15.6 kcal/mol. Also, the Tm in series [2] was found to be 55.8 °C.
Taken in the same sequence, the figures for GTGGAGAAATCCAC (((((....))))) were -25.7 kcal/mol and 49.3 °C.
On the same counts, the results for GATCCCAGTCGGGATC ((((((....)))))) are -33.4 kcal/mol and 61.3 °C.
Taken in the same sequence, the figures for GTCGCCGGAAACGGTGGC (.(.(((....))).).) were -25.5 kcal/mol and 52.2 °C.
Consider GGCGTCGAAAGACAAGCC ((((((....)))..))), for which, in series [1], the folding enthalpy is -43.4 kcal/mol. Further, the Tm in series [2] turned out to be 55.2 °C.
Taken in the same sequence, the figures for GATCCATCATGGATC ((((((...)))))) were -32.5 kcal/mol and 52.5 °C.
As to GAGGAACGAAAGTTCTC (((.(((....)))))), the folding enthalpy in series [1] is -13.6 kcal/mol. Moreover, the Tm in series [2] was found to be 38.9 °C.
With GAGACCGGAAACGGTTTC ((.((((....)))).)), the folding enthalpy in series [1] was -22.5 kcal/mol. In addition, in series [2], the Tm came out at 49.5 °C.
For GCTATGCGAAAGCATTGC ((.((((....)))).)), in series [1], the folding enthalpy is -30.2 kcal/mol. The Tm in series [2] worked out at 60.3 °C.
Consider GTTGGCGAAAGCCAAAC ((((((....))).))), for which the folding enthalpy in series [1] is -11.6 kcal/mol. The Tm in series [2] turned out to be 56.2 °C.
On the same counts, the results for GCCTAAACGAAAGTTGGC (((..(((....)))))) are -24.9 kcal/mol and 46.7 °C.
Taken in the same sequence, the figures for GATCTTTACGAAGATC ((((((....)))))) were -32.2 kcal/mol and 45.3 °C.
With GGAAAGGGAAACCTTCCC ((.((((....)))).)), in series [1], the folding enthalpy was -19.3 kcal/mol. Moreover, the Tm in series [2] is 33.3 °C.
Taken in the same sequence, the figures for GATCGTGGGACGATC ((((((...)))))) were -30 kcal/mol and 53.8 °C.
On the same counts, the results for GCCATGCGAAAGCAAAGC ((..(((....)))..)) are -11.5 kcal/mol and 32.2 °C.
Taken in the same sequence, the figures for GACTAGCGAAAGCTTGTC (((.(((....))).))) were -31.3 kcal/mol and 54.7 °C.
Regarding GAACCTGAAAAGGTTC ((((((....)))))), the folding enthalpy in series [1] is -31.8 kcal/mol. In addition, the Tm in series [2] was determined as 60.6 °C.
Taken in the same sequence, the figures for GGGAATCGAAAGATCCCC (((.(((....))).))) were -24.9 kcal/mol and 51.5 °C.
On to GTACCGGGAAACTGGTGC (.(((.(....).))).), for which the folding enthalpy in series [1] is -25.9 kcal/mol. For the same sequence, in series [2], the Tm came out at 42.4 °C.
Consider GCGGTGAACCGC ((((....)))), for which, in series [1], the folding enthalpy is -30 kcal/mol. Also, the Tm in series [2] stood at 61.1 °C.
On the same counts, the results for GCATTGCGAAAGCAACGC ((.((((....)))).)) are -26.7 kcal/mol and 60.4 °C.
On the same counts, the results for GCTGAACGAAAGTTTAGC (((.(((....))).))) are -31.5 kcal/mol and 53 °C.
On the same counts, the results for GACGTAGGAAACTACGCC (.(((((....))))).) are -16.6 kcal/mol and 43.6 °C.
Take GCGACTACTCGC ((((....)))): in series [1], the folding enthalpy is -23.2 kcal/mol. Further, the Tm in series [2] stood at 46.6 °C.
Taken in the same sequence, the figures for TAGTGGAAACACTA (((((....))))) were -14.9 kcal/mol and 40.9 °C.
On the same counts, the results for GCTCTGCGAAAGCACCGC ((..(((....)))..)) are -8.79 kcal/mol and 31.8 °C.
On the same counts, the results for GCCACAGGAAACCATGGC ((((..(....)..)))) are -22.8 kcal/mol and 33.3 °C.
For the sequence GCTAGCCCGAAAGGGAGC (((..(((....)))))), the folding enthalpy in series [1] is -14.3 kcal/mol. The Tm in series [2] was 37.8 °C.
Taken in the same sequence, the figures for GTTGGCGAAAGCCTAAC ((((((....))).))) were -12.8 kcal/mol and 43.4 °C.
On the same counts, the results for GGGACAGGAAACTATCCC ((((.((....)).)))) are -29.4 kcal/mol and 35.4 °C.
On the same counts, the results for GGCTGTCGAAAGACGCC (((.(((....)))))) are -31.2 kcal/mol and 61.1 °C.
Take GATCTTCGCTAAGATC ((((((....)))))): the folding enthalpy in series [1] is -34.2 kcal/mol. Also, the Tm in series [2] was 43 °C.
Taken in the same sequence, the figures for GCCCACGAAAGTGTTGGC ((((((....)))..))) were -20.4 kcal/mol and 49 °C.
Taken in the same sequence, the figures for GATCAACCATTGATC ((((((...)))))) were -29 kcal/mol and 38.8 °C.
On the same counts, the results for GCCGAGGGAAACCTCGAC (.(((((....))))).) are -14.1 kcal/mol and 49.5 °C.
For the sequence GTCTCCGAAAGGACGGAC ((((((....)))..))), the folding enthalpy in series [1] is -15.7 kcal/mol. Further, in series [2], the Tm stood at 35.7 °C.
